In PMC9633546 (Angewandte Chemie (International Ed. in English), 2022):
Converted amounts (≈) assume the structure as drawn.

Assays:
[1] = system: M. abscessus ATCC 19977; assay: MIC assay in 96-well plate format, WT M. abscessus; format: cell-based, Mycobacterium abscessus subsp. abscessus; conditions: Mycobacteroides abscessus, ATCC19977, read-out: WT Mab MIC
[2] = system: Δarr M. abscessus; assay: MIC assay in 96-well plate format, arr-deleted strain; format: cell-based, Mycobacterium abscessus; conditions: isogenic arr-deleted M. abscessus ATCC 19977; 90 % growth inhibition
[3] = system: Arr Mab; assay: LC-MS/HPLC in vitro validation of ADP-ribosylation; format: biochemical, M. abscessus; conditions: 40 minute incubation, 5 µM enzyme
Procedure, shortened: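 The enzyme was recombinant M. abscessus Arr, cloned, expressed and purified in-house. Enzymatic reactions were analysed by LC-MS, quantifying the remaining rifamycin and its ADP-ribosylated adducts.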

[4] = Pharmacokinetics studies in CD-1 mice; format: in vivo, mouse
[5] = in vitro; conditions: plasma

SMILES | MIC [1] [µM] | Δarr Mab MIC [2] [µM] | ADP-ribosylation upon incubation with Arr Mab and NAD+ [3] | ADP-ribosylation upon incubation with Arr Mab and NAD+ ([3]; listed as Rifabutin) | V d ([4]; CD-1 mice, single dose 10 mg/kg) [L/kg] | fAUC/MIC ([4]; based on p.o. doses of 10 mg kg^−1) | half-life ([4]; female, CD-1, mouse, plasma, 10 mg/kg) [h] | fraction unbound [5]
CC[C@H]1OC(=O)[C@H](C)[C@@H](O[C@H]2C[C@@](C)(OC)[C@@H](O)[C@H](C)O2)[C@H](C)[C@@H](O[C@@H]2O[C@H](C)C[C@H](N(C)C)[C@H]2O)[C@](C)(OC)C[C@@H](C)C(=O)[C@H](C)[C@@H](O)[C@]1(C)O [clarithromycin] | 1.45 (≈ 1.08 µg/mL) | 1.8 | – | – | – | – | – | –
CO[C@H]1/C=C/O[C@@]2(C)Oc3c(C)c(O)c4c(c3C2=O)C2=NC3(CCN(CC(C)C)CC3)NC2=C(NC(=O)/C(C)=C\C=C\[C@H](C)[C@H](O)[C@@H](C)[C@@H](O)[C@@H](C)[C@H](OC(C)=O)[C@@H]1C)C4=O [rifabutin] | 1.15 (≈ 0.974 µg/mL) | 0.031 | completely converted | fully converted | 3.51 | 0.22 | 4 | 0.0376
CO[C@H]1/C=C/O[C@@]2(C)Oc3c(C)c(O)c4c(O)c(c(/C=N/N5CCN(C)CC5)c(O)c4c3C2=O)NC(=O)/C(C)=C\C=C\[C@H](C)[C@H](O)[C@@H](C)[C@@H](O)[C@@H](C)[C@H](OC(C)=O)[C@@H]1C [rifampicin] | 5.3 (≈ 4.36 µg/mL) | 0.26 | completely converted | – | – | – | – | –
